# Test results published in article PMC4140444 (Drug Design, Development and Therapy, 2014).
# Columns and labels:
# [1] = molecular target: T1, CYP19 (a recombinant human aromatase) (Homo sapiens, UniProt P11511); assay: Aromatase inhibition assay; type: biochemical; settings: screened at 12.5 μM
# T1 sequence (P11511 1-503): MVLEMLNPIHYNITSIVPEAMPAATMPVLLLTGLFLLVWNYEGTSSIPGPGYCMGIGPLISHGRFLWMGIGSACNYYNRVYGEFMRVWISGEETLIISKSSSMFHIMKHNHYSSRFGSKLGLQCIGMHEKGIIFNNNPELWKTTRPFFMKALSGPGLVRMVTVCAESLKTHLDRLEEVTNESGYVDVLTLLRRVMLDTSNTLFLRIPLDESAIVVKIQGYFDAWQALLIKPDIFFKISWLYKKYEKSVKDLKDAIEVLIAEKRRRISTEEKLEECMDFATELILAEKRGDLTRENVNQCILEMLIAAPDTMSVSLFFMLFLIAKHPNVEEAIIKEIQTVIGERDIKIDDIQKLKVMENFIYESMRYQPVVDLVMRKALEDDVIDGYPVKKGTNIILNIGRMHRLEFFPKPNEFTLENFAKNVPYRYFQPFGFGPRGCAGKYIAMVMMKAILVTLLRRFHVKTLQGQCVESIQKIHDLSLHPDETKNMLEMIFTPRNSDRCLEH
# [2] = Cytotoxicity, MTT assay on normal embryonic lung cells; type: cell-based; settings: human, MRC-5 normal embryonic lung cells
# How it was run: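 MRC-5 cells grown in DMEM with 10% fetal bovine serum and 100 U/mL penicillin–streptomycin, seeded at 5×10³–2×10⁴ cells/well, then held 24 h at 37°C in 5% CO2. Serial dilutions of test compound added in an equal volume of medium, with doxorubicin (positive) and DMSO (negative) controls, for 48 h. MTT applied for 2–4 h; formazan dissolved in DMSO with sonication; read at 550 nm against a 650 nm reference. IC50 is the concentration giving 50% growth inhibition versus the DMSO control.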
# [3] = system: human breast cancer MCF-7 cell line; settings: cited from earlier work
"Aromatase inhibitory activity (IC50 column, activity class) [1]",Structure (SMILES),IC50 at 48 h [2],Cytotoxic activity against MCF-7 [3]
Inactive ^b,"O=c1[nH]cc([N+](=O)[O-])c(=O)[nH]1 [Compound 2, 5-nitrouracil]",> 50 µg/mL,–
Inactive ^b,"O=c1[nH]cc(I)c(=O)[nH]1 [Compound 3, 5-iodouracil]",> 50 µg/mL,–
–,COc1cccc2c1C(=O)c1c(O)c3c(c(O)c1C2=O)C[C@@](O)(C(=O)CO)C[C@@H]3O[C@H]1C[C@H](N)[C@H](O)[C@H](C)O1 [Doxorubicin],> 50 µg/mL,–

Structure (SMILES),"Aromatase inhibitory activity (IC50 column, activity class) [1]",IC50 at 48 h [2],Cytotoxic activity against MCF-7 [3]
"Oc1cccc2cccnc12 [Compound 1, 8-hydroxyquinoline]",Inactive ^b,6.27 ± 0.58 µM,substantial cytotoxic activity
